In publication PMC12491721 (Acta Pharmaceutica Sinica. B, 2025):

What was measured:
PTP1B = assay: In vitro PTP1B proteolysis; assay type: cell-based, mouse; settings: IFN-γ-treated GL261 cells, Western blot
GL261 cells [1] = assay: Cytotoxicity, CCK-8; assay type: cell-based, mouse; settings: GL261, 24 h, n = 5
Method in brief: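 GL261 cells were exposed to test compound for 24 h, then incubated 20 min in medium containing 10% CCK-8. Absorbance was read at 450 nm. For the +L arm, the zero-concentration point is cells receiving laser without compound. n = 5.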

[2] = system: intratumoral CD8+ T cells; assay: Exhaustion markers PD-1 and Tim3 in tumor-derived T cells; assay type: cell-based, mouse; settings: for Tim3 expression (Tim3-positive cells) / PD-1 expression (PD-1-positive cells): 5 μmol/L, 48 h, n = 3, mean ± SD; for Tim3 expression (Tim3-positive cells): untreated 65.6 ± 4.84%; for PD-1 expression (PD-1-positive cells): untreated 69.6 ± 6.46%; for PD-1 and Tim3 levels: 24 h, no significant differences between the two groups
[3] = Brain accumulation in orthotopic GBM model, NIRF imaging; assay type: in vivo, BALB/c-nu mice; settings: for time of peak accumulation in brain: orthotopic GL261, i.v., NIRF imaging
Method in brief: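 Orthotopic model: 1 × 10^5 GL261 cells in saline were injected stereotactically into the brains of BALB/c-nu mice (2.0 mm lateral, 0.5 mm anterior to bregma, 3.0 mm depth, 1 μL/min). Test compound or VPF was given i.v. at an equivalent 3 mg/kg VPF content. Brain accumulation was followed by whole-body NIRF imaging, with ex vivo NIRF imaging of GBM tissue at 6 h.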

GL261 tumor [4] = assay: Immune cell analysis of tumor tissues, flow cytometry; assay type: in vivo, C57BL/6 mice; settings: for apoptosis rate of T cells within tumor tissues vs saline group: CD8+Annexin V+, +L groups
Method in brief: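 Female C57BL/6 mice (6 weeks) bore left-flank tumours from 5 × 10^6 subcutaneous GL261 cells. Treatment was i.v. at 3 mg/kg VPF equivalent; +L groups received 671 nm laser, 100 mW, 15 min, 3 h post-injection. On Day 3, tumours were enzymatically dissociated, Fc-blocked 5 min and antibody-stained 45 min. Flow cytometry gated CD45+CD3+CD8+ cytotoxic T cells and CD8+Annexin V+ damaged T cells. n = 5.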

caspase-3 = assay: Enzyme cleavage, HPLC; assay type: in vitro ADME; settings: pH 5.5 MES buffer, 37 °C, 10 μg/mL enzyme
Method in brief: (§1)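 The self-assembled nanoparticle was incubated at 37 °C in pH 5.5 MES buffer with 10 μg/mL of a single protease: Cat B, Cat D, Cat E, Cat L, caspase-3 or MMP-9. Cat B was also tested in the presence of its irreversible inhibitor Z-FA-FMK. Parent conjugate and cleavage products were followed by HPLC.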

Cat E = assay: Enzyme cleavage, HPLC; assay type: in vitro ADME; settings: pH 5.5 MES buffer, 37 °C, 10 μg/mL enzyme
Method in brief: as §1

GL261 tumor [5] = assay: Therapeutic efficacy in subcutaneous GL261 GBM model; assay type: in vivo, C57BL/6 mice; settings: subcutaneous GL261, i.v. 3 mg/kg VPF equivalent, +L
MMP-9 = assay: Enzyme cleavage, HPLC; assay type: in vitro ADME; settings: pH 5.5 MES buffer, 37 °C, 10 μg/mL enzyme
Method in brief: as §1

[6] = Drug loading capacity calculated from molecular weights; assay type: physicochemical
Method in brief: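 Loading was calculated as (PROTAC MW 1411.59 + VPF MW 702.81) divided by the MW of the whole prodrug conjugate (2595.98). The cathepsin B-cleavable RRK peptide (464.61) is excluded from the numerator.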

Cat B = assay: Target enzyme-specific cleavage, HPLC; assay type: in vitro ADME; settings: pH 5.5 MES buffer, 37 °C, 10 μg/mL Cat B
Method in brief: as §1

GL261 cells [7] = assay: Coculture assay, lysis of GL261 cells by T cells; assay type: cell-based, mouse; settings: T cells treated 5 μmol/L 48 h, coculture 1 h, CCK-8, n = 3
Method in brief: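 Intratumoral CD8+ T cells were isolated with CD8 microbeads from subcutaneous GL261 flank tumours in C57BL/6 mice and kept in RPMI1640 with 10% FBS at 37 °C, 5% CO2. They were stained with Far red CFSE and treated 48 h at 5 μmol/L. They were then cocultured 1 h with green CFSE-labelled GL261 cells. GL261 viability was measured by CCK-8.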

GL261 cells [8] = assay: Intracellular ROS generation, DCFH-DA; assay type: cell-based, mouse; settings: GL261, 5 μmol/L 24 h, n = 3
Method in brief: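 GL261 cells were treated 24 h at 5 μmol/L, then loaded with DCFH-DA for 30 min before irradiation (40 mW, 500 s) or no irradiation. Intracellular DCF fluorescence was the read-out. n = 3.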

Cat D = assay: Enzyme cleavage, HPLC; assay type: in vitro ADME; settings: pH 5.5 MES buffer, 37 °C, 10 μg/mL enzyme
Method in brief: as §1

[9] = Hydrodynamic size by dynamic light scattering; assay type: physicochemical; settings: DLS, aqueous condition (saline, 1 mg/mL), mean ± SD, n = 5
Method in brief: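 Nanoassemblies formed spontaneously in aqueous medium without carrier. They were dispersed at 1 mg/mL in saline and sized by dynamic light scattering (hydrodynamic diameter). Morphology was checked by TEM.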

Cat L = assay: Enzyme cleavage, HPLC; assay type: in vitro ADME; settings: pH 5.5 MES buffer, 37 °C, 10 μg/mL enzyme
Method in brief: as §1

intratumoral T cells = assay: Extracellular IFN-γ release from tumor-derived T cells; assay type: cell-based, mouse; settings: n = 3
[10] = absence of laser irradiation (-L)

Molecule: Cc1cc(-c2c3ccccc3c(Br)c3sc(C)c(C)c23)cc(C)c1O[C@H](Cc1ccccc1)C(=O)O [ertiprotafib, reference compound]
- PTP1B levels (PTP1B; pERK and pAKT decreased): no changes in PTP1B levels
- cytotoxicity (GL261 cells [1]; CCK-8, without laser (-L)): minimum GBM cell death
- Tim3 expression (Tim3-positive cells) [2]: 47.53 ± 3.11%
- PD-1 expression (PD-1-positive cells) [2]: 57.43 ± 5.29%
- PD-1 and Tim3 levels [2]: lower PD-1 and Tim3 levels compared to untreated cells

Molecule: VPF–KALAPYIPRRK–ertiprotafib [PNPTP1B]
- brain fluorescence intensity relative to VPF ([3]; orthotopic GL261, i.v. 3 mg/kg VPF equivalent, 6 h post-injection, NIRF, n = 3): 2.16 fold
- time of peak accumulation in brain [3]: 6 h
- apoptosis rate of T cells within tumor tissues vs saline group (GL261 tumor [4]): no significant differences
- increase in cytotoxic T cells in tumor tissues, (+L) relative to (-L) group (GL261 tumor [4]; CD45+CD3+CD8+, Day 3, n = 5): 1.2 fold
- stability with caspase-3 (caspase-3): stable
- stability with Cat E (Cat E): stable
- PTP1B and related downstream proteins (pERK, pAKT) levels (PTP1B; 5 μmol/L, 24 h): fully restored to levels similar to those in IFN-γ-untreated cells
- time to complete regression in all mice (GL261 tumor [5]): ≤ 8 days
- stability with MMP-9 (MMP-9): stable
- drug loading capacity, PROTAC share [6]: 54.4%
- drug loading capacity, VPF share [6]: 34.2%
- time to complete cleavage into PROTAC and VPF–K (Cat B): ≤ 1 h
- GL261 cell lysis by cocultured T cells (GL261 cells [7]): significantly increased
- intracellular ROS generation (GL261 cells [8]; [10]): no ROS generation was detected
- intracellular ROS generation (GL261 cells [8]; laser 40 mW 500 s (+L)): nearly identical
- stability with Cat D (Cat D): stable
- average diameter (hydrodynamic size) [9]: 87.79 ± 1.25 nm
- cytotoxicity (GL261 cells [1]; CCK-8, with laser irradiation (+L)): even more potent tumor-killing effect
- cytotoxicity (GL261 cells [1]; CCK-8, without laser (-L)): significantly greater cytotoxicity than ertiprotafib
- stability with Cat L (Cat L): stable
- extracellular release of IFN-γ (intratumoral T cells): higher quantity
- Tim3 expression (Tim3-positive cells) [2]: 30.2 ± 4.33%
- PD-1 expression (PD-1-positive cells) [2]: 42.47 ± 6.41%
- PD-1 and Tim3 levels [2]: lower PD-1 and Tim3 levels compared to untreated cells

Molecule: verteporfin [VPF, reference compound]
- time of peak accumulation in brain [3]: 6 h
- apoptosis rate of T cells within tumor tissues vs saline group (GL261 tumor [4]): no significant differences
- intracellular ROS generation (GL261 cells [8]; [10]): no ROS generation was detected
- intracellular ROS generation (GL261 cells [8]; laser 40 mW 500 s (+L)): nearly identical
